How the values were obtained:
Homo sapiens [1] = species on record: Homo sapiens; test: Inhibition of human P-gp expressed in mouse T-cell lymphoma assessed as ratio of rhodamine 123 uptake in P-gp expressing cells to rhodamine 123 uptake in non P-gp expressing cells at 10 uM by flow cytometric analysis relative to control; type: cell-based
Summary of the method: (§1)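 Rhodamine 123 uptake is read by flow cytometry in the parental mouse T-lymphoma line and in the colchicine-selected subline expressing human P-gp, with or without inhibitor. Fluorescence in each line is first normalized to the untreated control of that line. The FAR value is then calculated as subline fluorescence divided by parental-line fluorescence.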

Homo sapiens [2] = species on record: Homo sapiens; test: Inhibition of human P-gp expressed in mouse T-cell lymphoma assessed as ratio of rhodamine 123 uptake in P-gp expressing cells to rhodamine 123 uptake in non P-gp expressing cells at 1 uM by flow cytometric analysis relative to control; type: cell-based; summary of the method: as §1
[3] = Cytotoxicity against mouse T-cell lymphoma assessed as reduction of cell viability after 48 hrs by MTT assay
Summary of the method: (§2)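 MTT viability assay, with formazan formation by mitochondrial dehydrogenases as the read-out. Cells are the parental mouse T-lymphoma line or its retrovirally transfected subline expressing human P-gp, which is kept under colchicine. Cells are incubated with varying concentrations of compound for 24 or 48 h. IC50 is derived from the reduction in viability.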

Homo sapiens [4] = species on record: Homo sapiens; test: Activity at human P-gp expressed in mouse T-cell lymphoma assessed as fluorescence ratio at 100 uM by flow cytometric analysis
Summary of the method: (§3)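 Cells are the parental mouse T-lymphoma line and its subline transfected retrovirally with human P-gp, which is maintained under colchicine selection. The fluorescent test compound is added at 50 or 100 µM. Intrinsic compound fluorescence taken up by the cells is read by flow cytometry. The ratio relates the uptake in the P-gp-expressing subline to that in the parental line. Values are means of three determinations.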

[5] = Cellular uptake in mouse T-cell lymphoma assessed as fluorescence ratio at 100 uM by flow cytometric analysis; type: ADME; conditions: in vitro; summary of the method: as §3
[6] = Cytotoxicity against mouse T-cell lymphoma expressing human P-gp assessed as reduction of cell viability after 48 hrs by MTT assay; type: ADME; summary of the method: as §2
[7] = Cellular uptake in mouse T-cell lymphoma assessed as fluorescence ratio at 50 uM by flow cytometric analysis; type: ADME; conditions: in vitro; summary of the method: as §3
[8] = Cytotoxicity against mouse T-cell lymphoma assessed as reduction of cell viability after 24 hrs by MTT assay; summary of the method: as §2
Homo sapiens [9] = species on record: Homo sapiens; test: Activity at human P-gp expressed in mouse T-cell lymphoma assessed as fluorescence ratio at 50 uM by flow cytometric analysis; summary of the method: as §3
[10] = Cytotoxicity against mouse T-cell lymphoma expressing human P-gp assessed as reduction of cell viability after 24 hrs by MTT assay; type: ADME; summary of the method: as §2

SMILES	Ratio (Homo sapiens [1])	Ratio (Homo sapiens [2])	IC50 [3] [µM]	Ratio (Homo sapiens [4])	Ratio [5]	IC50 [6] [µM]	Ratio [7]	IC50 [8] [µM]	Ratio (Homo sapiens [9])	IC50 [10] [µM]
CCOC(=O)C1=CN(Cc2ccccc2)c2ccccc2C1c1ccccc1 (stereo unspecified)	2.86	0.79								
CCOC(=O)C1=CN(Cc2ccccc2)c2ccccc2C1c1ccc(OC)cc1 (stereo unspecified)	5.52	1.27								
CCOC(=O)C1=CN(Cc2ccccc2)c2ccccc2C1c1cc(OC)cc(OC)c1 (stereo unspecified)	10.5	2.96								
CCOC(=O)C1=CN(Cc2ccccc2)c2ccccc2C1c1cccc(OC)c1 (stereo unspecified)	7.43	1.55	> 160	0.99	0.99	> 160	1.03	> 160	1.03	> 160
CCOC(=O)C1=CN(Cc2cccc(OC)c2)c2ccccc2C1c1cccc(OC)c1 (stereo unspecified)	9.68	2.26								
CCOC(=O)C1=CN(Cc2ccccc2)c2ccccc2C1c1ccc(OC)c(OC)c1 (stereo unspecified)	12.8	3.42	> 160	1.07	1.07	> 160	1.06	> 160	1.06	> 160
CCOC(=O)C1=CN(Cc2ccc(OC)cc2)c2ccccc2C1c1cccc(OC)c1 (stereo unspecified)	10.3	2.03								
CCOC(=O)C1=CN(Cc2ccc(OC)cc2)c2ccccc2C1c1ccc(OC)cc1 (stereo unspecified)	12.4	2.55								
CCOC(=O)C1=CN(Cc2cccc(OC)c2)c2ccccc2C1c1ccc(OC)cc1 (stereo unspecified)	9.95	2.23								
COc1ccc(CCN(C)CCCC(C#N)(c2ccc(OC)c(OC)c2)C(C)C)cc1OC (stereo unspecified)	4.98	1.46								

— ChEMBL document CHEMBL3596125, “Discovery of substituted 1,4-dihydroquinolines as novel promising class of P-glycoprotein inhibitors: First structure-activity relationships and bioanalytical studies” (Bioorg Med Chem Lett, 2015)
